In ChEMBL document CHEMBL1156194, “Discovery of a new series of Aurora inhibitors through truncation of GSK1070916” (Bioorg Med Chem Lett, 2010):
Active and inactive are the calls of the source. The calls are words filed in the database; no cut-off is given here.

Legend:
[1] = biological target: Aurora kinase B/Inner centromere protein (Homo sapiens, UniProt Q96GD4); test: Inhibition of human recombinant aurora B/INCENP complex after 120 mins by IMAP fluorescence polarization assay; type: protein-complex assay
Aurora kinase B/Inner centromere protein, sequence (Q96GD4 whole entry): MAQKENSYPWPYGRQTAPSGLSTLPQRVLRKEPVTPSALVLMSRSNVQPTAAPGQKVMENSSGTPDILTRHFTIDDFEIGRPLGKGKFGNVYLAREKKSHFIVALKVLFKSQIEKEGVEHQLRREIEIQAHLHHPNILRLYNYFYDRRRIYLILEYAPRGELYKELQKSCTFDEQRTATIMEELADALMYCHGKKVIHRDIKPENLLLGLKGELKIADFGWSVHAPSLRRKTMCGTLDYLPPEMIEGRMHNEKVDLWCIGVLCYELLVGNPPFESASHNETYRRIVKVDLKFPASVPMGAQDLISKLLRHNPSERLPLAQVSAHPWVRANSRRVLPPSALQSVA
Aurora kinase B/Inner centromere protein, sequence (Q9NQS7 whole entry, further chain): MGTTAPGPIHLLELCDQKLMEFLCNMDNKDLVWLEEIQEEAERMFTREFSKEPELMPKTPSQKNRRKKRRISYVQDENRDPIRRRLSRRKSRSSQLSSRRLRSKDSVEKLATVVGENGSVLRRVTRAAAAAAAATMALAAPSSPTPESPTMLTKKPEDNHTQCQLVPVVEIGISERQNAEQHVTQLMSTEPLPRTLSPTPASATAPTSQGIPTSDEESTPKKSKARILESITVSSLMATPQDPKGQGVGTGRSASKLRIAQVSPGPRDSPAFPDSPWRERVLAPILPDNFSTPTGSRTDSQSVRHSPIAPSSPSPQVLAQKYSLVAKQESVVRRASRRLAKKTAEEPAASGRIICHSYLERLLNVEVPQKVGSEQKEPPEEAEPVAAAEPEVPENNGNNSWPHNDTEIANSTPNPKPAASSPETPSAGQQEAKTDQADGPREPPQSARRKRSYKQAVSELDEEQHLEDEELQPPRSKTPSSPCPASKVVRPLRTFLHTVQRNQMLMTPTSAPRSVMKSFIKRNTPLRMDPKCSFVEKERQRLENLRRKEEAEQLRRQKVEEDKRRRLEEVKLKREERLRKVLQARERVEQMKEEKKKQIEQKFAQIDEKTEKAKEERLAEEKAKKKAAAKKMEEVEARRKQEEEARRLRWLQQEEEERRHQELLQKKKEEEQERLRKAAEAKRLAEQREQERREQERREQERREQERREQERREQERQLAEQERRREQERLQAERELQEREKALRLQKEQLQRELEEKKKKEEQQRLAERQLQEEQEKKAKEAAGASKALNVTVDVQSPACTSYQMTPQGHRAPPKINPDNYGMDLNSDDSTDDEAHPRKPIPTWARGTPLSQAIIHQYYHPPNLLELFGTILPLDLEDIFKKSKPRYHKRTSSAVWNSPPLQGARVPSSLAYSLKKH

[2] = tested on: A549; test: Cell cycle arrest in human A549 cells assessed as sub-2N DNA accumulation at 5 times EC50 after 48 hrs by FACS analysis relative to control; type: functional
In short: (§1)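 A549 lung tumour cells treated at 5× the compound's EC50 from the cell proliferation assay, alongside a DMSO control. Cell cycle profile read after 48 h by FACS. Values are the percentage of cells with sub-2N, 2N, 2N to 4N, 4N and >4N DNA content.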

[3] = tested on: A549; test: Cell cycle arrest in human A549 cells assessed as greater than 4N DNA accumulation at 5 times EC50 after 48 hrs by FACS analysis relative to control; type: functional; in short: as §1
[4] = tested on: A549; test: Cytotoxicity against human A549 cells in presence of 10% human serum; type: functional, cell-based
In short: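 A549 cell proliferation assay run in 10% human serum. EC50 values are averages of at least two experiments, in nM.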

[5] = tested on: A549; test: Cell cycle arrest in human A549 cells assessed as 2N DNA accumulation at 5 times EC50 after 48 hrs by FACS analysis relative to control; type: functional; in short: as §1
[6] = tested on: A549; test: Cell cycle arrest in human A549 cells assessed as 4N DNA accumulation at 5 times EC50 after 48 hrs by FACS analysis relative to control; type: functional; in short: as §1
[7] = biological target: Aurora kinase B (Homo sapiens, UniProt Q96GD4); test: Inhibition of aurora B assessed as inhibition of histone H3 phosphorylation by ELISA based cellular mechanistic assay
Aurora kinase B, sequence (Q96GD4 whole entry): as the sequence (Q96GD4 whole entry) above
In short: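 Cellular mechanistic assay: ELISA measuring intracellular Aurora B activity through phosphorylation of histone H3, an Aurora B-specific substrate. IC50 values are averages of at least two experiments.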

[8] = tested on: A549; test: Cell cycle arrest in human A549 cells assessed as 2N to 4N DNA accumulation at 5 times EC50 after 48 hrs by FACS analysis relative to control relative to control; type: functional; in short: as §1
[9] = biological target: T1, Aurora kinase A/Targeting protein for Xklp2 (Homo sapiens, UniProt O14965); test: Inhibition of human recombinant aurora A/TPX2 complex after 120 mins by IMAP fluorescence polarization assay; type: protein-complex assay
T1 sequence (O14965 whole entry): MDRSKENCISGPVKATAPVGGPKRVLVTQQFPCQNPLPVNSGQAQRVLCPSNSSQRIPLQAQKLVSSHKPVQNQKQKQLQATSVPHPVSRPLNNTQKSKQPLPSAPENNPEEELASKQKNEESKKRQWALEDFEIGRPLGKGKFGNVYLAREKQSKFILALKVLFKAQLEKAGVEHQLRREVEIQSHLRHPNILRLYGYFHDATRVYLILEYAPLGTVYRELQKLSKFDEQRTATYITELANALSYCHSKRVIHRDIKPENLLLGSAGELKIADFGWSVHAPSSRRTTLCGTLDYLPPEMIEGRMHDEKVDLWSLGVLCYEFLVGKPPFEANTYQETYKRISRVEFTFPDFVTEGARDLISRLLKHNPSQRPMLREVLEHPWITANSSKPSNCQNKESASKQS
T1 sequence (Q9ULW0 whole entry): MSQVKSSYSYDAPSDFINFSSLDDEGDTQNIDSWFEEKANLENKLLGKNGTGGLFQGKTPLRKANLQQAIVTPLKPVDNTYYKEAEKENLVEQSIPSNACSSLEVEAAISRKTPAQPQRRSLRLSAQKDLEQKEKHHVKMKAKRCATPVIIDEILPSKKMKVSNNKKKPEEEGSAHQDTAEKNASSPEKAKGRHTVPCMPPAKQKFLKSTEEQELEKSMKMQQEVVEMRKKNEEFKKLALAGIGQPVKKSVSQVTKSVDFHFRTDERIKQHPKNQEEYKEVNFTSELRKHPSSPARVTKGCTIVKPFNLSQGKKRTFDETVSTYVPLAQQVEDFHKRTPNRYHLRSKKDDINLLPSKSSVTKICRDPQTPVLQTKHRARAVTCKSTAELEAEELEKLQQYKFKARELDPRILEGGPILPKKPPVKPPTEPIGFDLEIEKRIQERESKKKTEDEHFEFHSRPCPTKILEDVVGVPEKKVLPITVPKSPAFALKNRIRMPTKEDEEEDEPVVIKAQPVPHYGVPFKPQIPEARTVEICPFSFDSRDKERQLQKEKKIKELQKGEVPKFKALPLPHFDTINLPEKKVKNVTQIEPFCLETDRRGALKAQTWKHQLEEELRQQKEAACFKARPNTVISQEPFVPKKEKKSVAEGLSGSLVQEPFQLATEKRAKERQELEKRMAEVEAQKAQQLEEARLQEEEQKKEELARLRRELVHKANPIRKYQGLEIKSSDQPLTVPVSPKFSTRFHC

[10] = tested on: A549; test: Cell cycle arrest in human A549 cells assessed as malformed bipolar and monopolar spindle mixture accumulation at 110 nM after 24 hrs by immunofluorescent staining microscopy; type: functional, cell-based
In short: (§2)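 A549 tumour cells treated at 12, 37 or 110 nM for 24 h. Cells stained with α-tubulin antibody for mitotic spindles, pericentrin antibodies for centrosomes, and […] for DNA. Mitotic phenotype scored by immunofluorescence.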

[11] = tested on: A549; test: Cell cycle arrest in human A549 cells assessed as multipolar spindle accumulation at 37 nM after 24 hrs by immunofluorescent staining microscopy; type: functional, cell-based; in short: as §2
[12] = Oral bioavailability in rat; type: ADME, organism-based; conditions: in vivo
[13] = tested on: Rattus norvegicus; test: Dose normalized AUC in po dosed rat; type: ADME, organism-based; conditions: in vivo
[14] = Blood clearance in po dosed rat; type: ADME, organism-based; conditions: whole blood
[15] = tested on: A549; test: Cell cycle arrest in human A549 cells assessed as multipolar spindle accumulation at 12 nM after 24 hrs by immunofluorescent staining microscopy; type: functional, cell-based; in short: as §2

Structure (SMILES)	IC50 ([1]; read-out: pIC50 (converted))	IC50 ([1]; read-out: IC50)	IC50 [7]	IC50 [9]	Activity [2]	Activity [3]	EC50 [4]	Activity [5]	Activity [6]	Activity [8]	Activity [10]	Activity [11]	bioavailability [12]	AUC [13]	CL/F [14]	Activity [15]
c1cc(-c2cn[nH]c2)c2cc[nH]c2n1		782 nM	13400 nM	584 nM			2570 nM									
CN(C)Cc1cccc(-c2cc3c(-c4cnn(C)c4)c(Cl)cnc3[nH]2)c1		0.51 nM	67 nM	6.2 nM	34%	30%	21 nM	6%	26%	4%	Active	Active				
CN(C)Cc1ccc(-c2cc3c(-c4cnn(C)c4)ccnc3[nH]2)cc1		5.9 nM	169 nM	76 nM	30%	2%	24 nM	32%	29%	7%			72%	139 ng·h/mL/mg/kg	86 mL/min/kg	
CN(C)Cc1ccc(-c2cc3c(-c4cnn(C)c4)c(Cl)cnc3[nH]2)cc1		0.61 nM	9 nM	7.9 nM	27%	15%	13 nM	14%	40%	5%		Active				Active

Continued, in another order:

IC50 ([1]; read-out: pIC50 (converted))	IC50 ([1]; read-out: IC50)	IC50 [7]	IC50 [9]	Structure (SMILES)	Activity [2]	Activity [3]	EC50 [4]	Activity [5]	Activity [6]	Activity [8]	Activity [10]	Activity [11]	bioavailability [12]	AUC [13]	CL/F [14]	Activity [15]
2 nM				CCn1cc(-c2ccnc3[nH]ccc23)c(-c2ccc(NC(=O)Nc3ccccc3)cc2)n1												
	3.2 nM	32 nM		CCn1cc(-c2ccnc3[nH]c(-c4cccc(CN(C)C)c4)cc23)c(-c2ccc(NC(=O)N(C)C)cc2)n1 [GSK-1070916]	21%	47%	7 nM	6%	23%	3%						
	802 nM	6160 nM	982 nM	Cn1cc(-c2ccnc3[nH]ccc23)cn1			11700 nM									
	26 nM		> 10000 nM	CCn1cc(-c2ccnc3[nH]ccc23)c(-c2ccc(NC(=O)N(C)C)cc2)n1			1530 nM									
	5.7 nM	104 nM	128 nM	CN(C)Cc1cccc(-c2cc3c(-c4cnn(C)c4)ccnc3[nH]2)c1	36%	3%	134 nM	13%	43%	4%						
